Calls of active or inactive are those of the source. No cut-off for these calls is given here.
What was measured:
Caenorhabditis elegans [1] = assay: Protection against mutant PABPN1-induced toxicity in transgenic Caenorhabditis elegans coexpressing nuclear GFP and PABPN1-A13 assessed as inhibition of nuclear collapse; assay type: functional, organism-based
Outline: (§1)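 Synchronized L1 transgenic worms incubated with drug in OP-50.1 liquid culture; nuclear GFP signals counted at young adulthood under 10x fluorescence microscopy. Percent rescue = ((test − control)/control) × 100, negative values indicating enhanced toxicity. At least 100 worms scored per dose, three independent assays; two-tailed Student's t-test unless stated otherwise.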

Caenorhabditis elegans [2] = assay: Effect on nuclear integrity in transgenic Caenorhabditis elegans coexpressing nuclear GFP and normal PABPN1-A10; assay type: functional, organism-based
Outline: (§2)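 Synchronized L1 worms were kept in OP-50.1 liquid culture with the drug. Nuclear GFP signals were counted at young adulthood under a ×10 fluorescence microscope. Percent rescue = ((test − control)/control) × 100, where a negative value means enhanced toxicity. At least 100 worms were scored per dose, in three independent assays. Comparison was by two-tailed Student's t-test.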

Caenorhabditis elegans [3] = assay: Protection against mutant PABPN1-induced toxicity in transgenic Caenorhabditis elegans coexpressing nuclear GFP and PABPN1-A13 assessed as inhibition of deffective worm motility at 33.3 uM; assay type: functional, organism-based
Outline: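 Drug-treated transgenic worms as day 3-5 adults placed on thin OP-50.1 lawn on NGM plates; body bends (complete sinusoids) counted immediately over 20 s. 60-100 worms per dose, three independent assays; mean ± SEM compared with untreated animals.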

[4] = target: T1, NAD-dependent protein deacetylase sirtuin-2 (Homo sapiens, UniProt Q8IXJ6); assay: Inhibition of human recombinant SIRT2 by Flour de Lys assay
T1 sequence (Q8IXJ6 whole entry): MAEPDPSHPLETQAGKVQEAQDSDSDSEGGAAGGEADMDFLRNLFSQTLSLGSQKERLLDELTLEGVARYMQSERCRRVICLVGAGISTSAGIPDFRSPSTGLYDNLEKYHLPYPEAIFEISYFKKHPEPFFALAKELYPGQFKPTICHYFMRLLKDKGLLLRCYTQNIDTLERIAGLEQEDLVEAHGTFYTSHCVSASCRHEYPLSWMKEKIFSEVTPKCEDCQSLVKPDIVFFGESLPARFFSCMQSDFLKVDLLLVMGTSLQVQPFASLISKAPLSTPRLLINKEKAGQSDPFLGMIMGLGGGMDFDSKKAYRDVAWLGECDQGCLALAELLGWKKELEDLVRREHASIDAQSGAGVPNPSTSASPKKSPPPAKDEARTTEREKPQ

Caenorhabditis elegans [5] = assay: Reduction of PABPN1 expression in transgenic Caenorhabditis elegans coexpressing nuclear GFP and PABPN1-A13 by Q-RT-PCR; assay type: functional, organism-based
[6] = target: T2, NAD-dependent protein deacetylase sirtuin-1 (Homo sapiens, UniProt Q96EB6); assay: Inhibition of human recombinant SIRT1 by Flour de Lys assay
T2 sequence (Q96EB6 whole entry): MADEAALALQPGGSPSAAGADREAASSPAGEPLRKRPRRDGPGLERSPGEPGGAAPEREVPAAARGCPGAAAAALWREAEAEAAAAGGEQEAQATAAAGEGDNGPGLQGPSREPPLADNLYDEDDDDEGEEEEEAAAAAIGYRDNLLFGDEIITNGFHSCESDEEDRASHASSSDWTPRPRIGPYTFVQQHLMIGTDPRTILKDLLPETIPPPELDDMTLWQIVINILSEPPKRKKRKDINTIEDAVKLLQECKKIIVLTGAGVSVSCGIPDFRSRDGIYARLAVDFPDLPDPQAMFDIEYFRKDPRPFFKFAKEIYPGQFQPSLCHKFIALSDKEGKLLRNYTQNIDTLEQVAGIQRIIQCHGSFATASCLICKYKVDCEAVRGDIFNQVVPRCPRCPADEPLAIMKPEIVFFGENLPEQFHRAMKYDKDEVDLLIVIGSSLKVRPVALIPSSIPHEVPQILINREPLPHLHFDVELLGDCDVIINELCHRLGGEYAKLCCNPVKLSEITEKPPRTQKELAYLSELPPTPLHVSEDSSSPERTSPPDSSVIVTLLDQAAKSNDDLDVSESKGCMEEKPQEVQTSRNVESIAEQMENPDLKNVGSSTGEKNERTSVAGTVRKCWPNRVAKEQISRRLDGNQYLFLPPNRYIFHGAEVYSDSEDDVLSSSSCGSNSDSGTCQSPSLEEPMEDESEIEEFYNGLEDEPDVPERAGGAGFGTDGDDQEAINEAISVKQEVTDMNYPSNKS

Caenorhabditis elegans [7] = assay: Protection against mutant PABPN1-induced toxicity in transgenic Caenorhabditis elegans coexpressing nuclear GFP and PABPN1-A13 assessed as inhibition of deffective worm motility; assay type: functional, organism-based
Outline: (§3)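 Worms were drug-treated from the synchronized L1 stage in OP-50.1 liquid culture. Day 3–5 adults were placed on a thin OP-50.1 lawn on NGM plates. Body bends (complete sinusoids) were counted immediately over 20 s. 60–100 worms were scored per dose, in three independent assays. Results are mean ± SEM versus untreated animals, checked by one-way ANOVA.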

Caenorhabditis elegans [8] = assay: Protection against mutant PABPN1-induced toxicity in transgenic Caenorhabditis elegans coexpressing nuclear GFP and PABPN1-A13 assessed as nuclear GFP fluorescence level relative to untreated control; assay type: functional; outline: as §1
Caenorhabditis elegans [9] = assay: Effect on nuclear integrity in transgenic Caenorhabditis elegans coexpressing nuclear GFP and normal PABPN1-A10 assessed as nuclear GFP fluorescence level relative to untreated control; assay type: functional; outline: as §1
Caenorhabditis elegans [10] = assay: Protection against mutant PABPN1-induced toxicity in transgenic Caenorhabditis elegans coexpressing nuclear GFP and PABPN1-A13 assessed as inhibition of nuclear collapse at 11.1 uM; assay type: functional, organism-based; outline: as §2
Caenorhabditis elegans [11] = assay: Protection against mutant PABPN1-induced toxicity in transgenic Caenorhabditis elegans coexpressing nuclear GFP and PABPN1-A13 assessed as inhibition of deffective worm motility at 11.1 uM; assay type: functional, organism-based; outline: as §3
Caenorhabditis elegans [12] = assay: Protection against mutant PABPN1-induced toxicity in transgenic Caenorhabditis elegans coexpressing nuclear GFP and PABPN1-A13 assessed as inhibition of nuclear collapse at 3.7 uM; assay type: functional, organism-based; outline: as §2
Caenorhabditis elegans [13] = assay: Protection against mutant PABPN1-induced toxicity in transgenic Caenorhabditis elegans coexpressing nuclear GFP and PABPN1-A13 assessed as inhibition of deffective worm motility at 3.7 uM; assay type: functional, organism-based; outline: as §3

Row | Compound | Activity (Caenorhabditis elegans [1]) | Activity (Caenorhabditis elegans [2]) | IC50 [4] [µM] | IC50 [6] [µM] | also measured
1 | CC(NC(=O)c1ccccc1/N=C/c1c(O)ccc2ccccc12)c1ccccc1 (stereo unspecified) | Active | inactive | – | – | –
2 | NC(=O)[C@H]1CCCc2c1[nH]c1ccc(Cl)cc21 | Active | – | – | – | Activity (Caenorhabditis elegans [3]): Active
3 | CC(C(=O)Nc1cccc(/N=C/c2c(O)ccc3ccccc23)c1)c1ccccc1 (stereo unspecified) | Active | inactive | – | – | –
4 | CC(NC(=O)c1cccc(/N=C/c2c(O)ccc3ccccc23)c1)c1ccccc1 (stereo unspecified) | – | – | 34.5 | – | –
5 | O=C1Oc2ccc3ccccc3c2CC1C(=O)c1ccccc1Cl (stereo unspecified) | Active | inactive | 9.4 | 89.8 | Activity (Caenorhabditis elegans [5]): inactive; Activity (Caenorhabditis elegans [7]): Active
6 | O=C1CCc2c(ccc3ccccc23)O1 | Active | inactive | – | – | Activity (Caenorhabditis elegans [5]): inactive; Activity (Caenorhabditis elegans [7]): Active
7 | N#C/C(=C\c1ccc(-c2cc(Cl)ccc2Cl)o1)C(=O)Nc1cccc2ncccc12 | Dose-dependent effect | – | – | > 50 | Activity (Caenorhabditis elegans [8]): 20%; Activity (Caenorhabditis elegans [9]): 10%
8 | CC(NS(=O)(=O)c1ccc(/N=C/c2c(O)ccc3ccccc23)cc1)c1ccccc1 (stereo unspecified) | – | inactive | 22.6 | 44.1 | EC50 (Caenorhabditis elegans [7]): < 1 µM; Activity (Caenorhabditis elegans [8]): 10%
9 | CC(CSc1cccc(/N=C/c2c(O)ccc3ccccc23)c1)c1ccccc1 (stereo unspecified) | inactive | – | 19.2 | 40.3 | –
10 | O=c1nc2oc3ccc4ccccc4c3cc-2c(=O)n1-c1ccccc1 | – | inactive | – | – | Activity (Caenorhabditis elegans [10]): Active; Activity (Caenorhabditis elegans [11]): Active
11 | O=c1nc2oc3ccccc3cc-2c(=O)[nH]1 | – | inactive | 244 | 5.3 | Activity (Caenorhabditis elegans [12]): Active; Activity (Caenorhabditis elegans [13]): Active
12 | CC(NC(=O)c1ccc(/N=C/c2c(O)ccc3ccccc23)cc1)c1ccccc1 (stereo unspecified) | Active | inactive | 29.9 | 48.1 | –

— ChEMBL document CHEMBL1159066 (J Med Chem, 2010)
